Laboratory results: ChEMBL document CHEMBL5576109, “Hydantoin derivative dimers as broad-spectrum antimicrobial agents against ESKAPE pathogens with enhanced killing rate and stability” (RSC Med Chem, 2024)
Converted amounts (≈) assume the structure as drawn. The source made the active and inactive calls. The calls are words filed in the database; no cut-off is given here.

Assays:
Bacillus subtilis = experiment: Antibacterial activity against Bacillus subtilis ATCC 6633 assessed as reduction bacterial growth after 16 hrs by TECAN SPARK microplate reader analysis; assay type: functional
Method in brief: (§1)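 Single colony grown overnight in 4 mL TSB at 37 °C, diluted 100-fold and grown to mid-log phase. Compounds 2-fold serially diluted in TSB and mixed 1:1 with bacteria in TSB (1 × 10^6 CFU/mL). Incubated 16 h at 37 °C, then A600 read. MIC taken as the lowest concentration giving complete growth inhibition.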

Acinetobacter baumannii = experiment: Antibacterial activity against Acinetobacter baumannii ATCC 19606 assessed as reduction bacterial growth after 16 hrs by TECAN SPARK microplate reader analysis; assay type: functional; method in brief: as §1
Staphylococcus aureus [1] = experiment: Bactericidal activity against Staphylococcus aureus ATCC 29213 assessed as reduction in colony forming units at 4 times of MIC within 15 mins by time-kill kinetics assay; assay type: functional, organism-based
Method in brief: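 Bacteria grown at 37 °C to mid-log phase and diluted to 1 × 10^6 CFU/mL. […] Mixtures diluted 10^2–10^4-fold and plated on TSB agar; colonies counted after 20 h at 37 °C.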

Staphylococcus aureus [2] = experiment: Antibacterial activity against Staphylococcus aureus ATCC 29213 assessed as inhibition of bacterial growth by measuring fold increase in MIC measured after 16 to 18 hrs in presence of NaCl by TECAN SPARK microplate reader analysis; assay type: functional; conditions: time 16-18 hrs
Method in brief: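 Salt/serum stability. Exponential-phase bacteria incubated 16–18 h with compound in medium supplemented with 10 mM NaCl, 10 mM KCl, 10 mM MgCl2, 10% DMEM or 10% FBS. Stability judged from the change in MIC.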

Escherichia coli [3] = experiment: Antibacterial activity against Escherichia coli ATCC 25922 assessed as inhibition of bacterial growth by measuring fold increase in MIC compound preincubated at 80 degree C for 1 hr followed by bacterial culture addition and measured after 16 to 18 hrs by TECAN SPARK microplate reader analysis; assay type: functional; conditions: time 16-18 hrs
Escherichia coli [4] = experiment: Induction of cytoplasmic membrane depolarization in Escherichia coli ATCC 25922 assessed as increase in fluorescence intensity by DiSC3(5) staining based analysis; assay type: functional, organism-based
Method in brief: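 Mid-log cells washed in 5 mM HEPES/5 mM glucose and resuspended at 10^6 CFU/mL in glucose/HEPES/100 mM KCl (1:1:1). DiSC3(5) added and fluorescence (Ex 622 / Em 670 nm) followed for 30 min at 37 °C until minimal. Compound then added and the fluorescence rise recorded.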

Escherichia coli [5] = experiment: Induction of inner membrane permeabilization in Escherichia coli ATCC 25922 assessed as increase in fluorescence intensity incubated for 1 hr by propidium iodide staining based TECAN SPARK microplate reader analysis; assay type: functional, organism-based
Method in brief: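 Overnight 37 °C cultures resuspended in PBS and diluted to OD600 0.1. Propidium iodide added (5 µM final) for 30 min. Treated with a range of compound concentrations for 1 h in the dark; fluorescence read at Ex 535 / Em 615 nm.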

Escherichia coli [6] = experiment: Induction of morphological changes in Escherichia coli ATCC 25922 assessed as cell wrinkled at 8 time of MIC for 6 hrs by scanning electron microscopy; assay type: functional, organism-based
Method in brief: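 Mid-log cells exposed to compound for 6 h at 37 °C alongside untreated controls. Cells pelleted (3000 rpm, 15 min), washed four times in PBS, and fixed with 2.5% glutaraldehyde. Dehydrated through graded ethanol, critical-point dried and gold-coated, then imaged by SEM.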

In the case of `CCCCCCN1C(=O)[C@H](CCCCNC(=N)N)N(Cc2ccc(-c3ccc(CN4C(=O)N(CCCCCC)C(=O)[C@@H]4CCCCNC(=N)N)cc3)cc2)C1=O`, the MIC (Bacillus subtilis) is reported as 1.95 µg/mL (≈ 2.52 µM), the MIC (Acinetobacter baumannii) is reported as 15.6 µg/mL (≈ 20.2 µM) and the Activity (Staphylococcus aureus [1]) is reported as “Active”. The “fold change (FC)” value (Staphylococcus aureus [2]) was 1, the “fold change (FC)” value (Escherichia coli [3]) was 1 and the Activity (Escherichia coli [4]) was “Dose-Dependent Effect”. The Activity (Escherichia coli [5]) was “Dose-Dependent Effect” and the Activity (Escherichia coli [6]) was “Active”.
